Bioassay records (PubChem)
TNAP act hi DEA: increases human TNAP activity under high phosphate acceptor concentration. P05186. purified TNAP, CDP-star luminescence, 1 M DEA, 30 min; hits give high values; 0 = EDTA background, 1 = DMSO-only activity. activation factor at 20 µM. 200,000 tested, under 10 active. AID 1136;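 active means activation factor at least 2 at 20 µM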
Target sequence (P05186 whole entry, looked up): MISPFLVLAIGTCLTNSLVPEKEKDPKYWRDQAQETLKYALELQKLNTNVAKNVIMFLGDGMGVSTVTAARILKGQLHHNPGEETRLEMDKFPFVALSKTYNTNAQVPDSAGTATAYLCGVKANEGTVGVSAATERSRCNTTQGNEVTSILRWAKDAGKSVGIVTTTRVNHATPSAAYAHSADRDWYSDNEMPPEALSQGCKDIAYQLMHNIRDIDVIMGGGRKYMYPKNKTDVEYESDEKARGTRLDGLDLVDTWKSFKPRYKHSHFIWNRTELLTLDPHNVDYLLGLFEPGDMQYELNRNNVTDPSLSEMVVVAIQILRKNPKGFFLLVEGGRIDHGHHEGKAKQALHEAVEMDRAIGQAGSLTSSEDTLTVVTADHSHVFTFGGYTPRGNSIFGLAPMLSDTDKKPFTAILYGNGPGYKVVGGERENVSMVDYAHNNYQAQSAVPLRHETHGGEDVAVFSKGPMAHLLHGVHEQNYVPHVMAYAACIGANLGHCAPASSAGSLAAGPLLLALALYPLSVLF
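system = human TNAP | amount = enzyme diluted 1/800 final | reagent = 100 µM CDP-star substrate | signal = luminescent substrate turnover signal | dosing = one dose, 20 µM | benchmarks = EDTA negative control, DMSO positive control | measure = activation factor | timing = 30 min reaction, room temperature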
TNAP inh noacc: inhibitors of human TNAP without phosphate acceptor | inhibition, % at 20 µM | purified TNAP, CDP-star luminescence, 30 min | actives 0.26% (n = 200,000) | AID 1012 | P05186;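 active means tissue-nonspecific alkaline phosphatase inhibition above about 50% at 20 µM in the single-dose screen, limit read from the data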;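 further: 0% = DMSO negative control and 100% = EDTA positive control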
WT yeast gro inh: growth inhibition of WT yeast, mitochondrial fusion screen; actives 2.1% (n = 190,000); mitochondrial fusion phenotypic screen, WT strain; inhibition, % at 10 µM; in the data active means inhibition above about 58%; tested in S. cerevisiae
TNAP inh hiacc: TNAP (human) inhibition, high acceptor | inhibition, % at 20 µM | actives 0.03% (n = 200,000) | AID 1135 | purified TNAP, CDP-star luminescence, 1 M DEA | P05186;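 active means over 50% inhibition of tissue-nonspecific alkaline phosphatase at 20 µM in the single-dose screen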;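 further: plate controls were DMSO wells for no effect and EDTA-quenched wells as full inhibition for full effect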
Arbovirus inh: arbovirus infection inhibition. AID 1251. actives 0.37% (n = 200,000). arbovirus infection cell-based antiviral screen. inhibition, % at 10 µM; in the data active means inhibition above about 30%
The depositor's hits bear a star. Shown are actives, neighbours in structure and some others; about 2.6% of the full set was active somewhere.

SMILES | TNAP act hi DEA | TNAP inh noacc | WT yeast gro inh | TNAP inh hiacc | Arbovirus inh
CCOC(=O)CNS(=O)(=O)c1cc(-c2nn(C)c(=O)c3ccccc23)ccc1C | 1 | -11 | 70* | -3 | -7
Cc1nc(-c2cccc(NS(=O)(=O)c3ccccc3)c2)cs1 | 1.1 | -9 | -8 | -9 | 11
Cc1ccc(NC(=O)c2cc(S(=O)(=O)N3CCOCC3)c(Br)s2)cc1 | 1 | -13 | 27 | 3 | 17
CN(C)C(=O)CCSc1nnc(-c2ccco2)o1 | 1 | -4 | -12 | -2 | 13
CC(C)(C)C(=O)N1CCN(c2nc3ccccc3o2)CC1 | 1 | -8 | 7 | 0 | -2
c1cn2cc(-c3ccc4c(c3)OCO4)nc2s1 | 1 | -1 | 79* | -1 | -10
Cc1cc(C(=O)CSc2nnc(-c3ccco3)o2)c(C)n1Cc1ccco1 | 1 | -1 | 18 | -1 | 31*
CC(=O)Nc1c(O)nc(SCC(=O)Nc2nnc(SCc3ccccc3)s2)[nH]c1=O | 1 | 6 | -6 | -2 | 2
O=C(O)c1ccc(-c2nc(-c3ccc(Cl)c(Cl)c3)cs2)cc1 | 1 | -10 | 75* | -4 | 23
O=C(Nc1ccc(N2CCCCCC2)cc1)c1ccccc1Cl | 1.1 | -12 | 23 | -6 | -22
O=C1CC(c2ccccc2)CC(O)=C1C=Nc1ccccc1 (stereo not given) | 1.1 | -8 | -3 | -7 | -5
C=CCSc1n[nH]c(-c2ccc(OCCC)cc2)n1 | 1 | 50* | 10 | -1 | -11
Cc1ccc(C)c(NC(=O)c2cc(-c3ccccc3)nn2-c2ccccc2)c1 | 1 | -5 | 74* | -1 | -1
CCc1nn(C(C)C(=O)N2CCN(Cc3ccccc3)CC2)c(=O)c2cc3occc3n12 (stereo not given) | 1 | -1 | 58* | -1 | -2
O=C(COC(=O)c1ccccc1Cc1ccccc1)Nc1ccc(SC(F)F)cc1 | 1.1 | -15 | 70* | -6 | -22
COc1cc(/C=N/N=C2/C(=O)Nc3ccccc32)cc(OC)c1O | 0.4 | 49 | -3 | 56* | -10
CCOC(=O)CSc1c(-c2cccs2)[nH]c2ccccc12 | 1 | -6 | 64* | 1 | -16
Cc1cc(SCC(=O)c2ccc3c(c2)OCO3)nc2ccccc12 | 1 | -10 | 22 | 0 | -3
CC(Oc1ccc(Cl)cc1Cl)c1nc(-c2ccc(NC(=O)c3ccco3)cc2)no1 (stereo not given) | 1 | -11 | 85* | 1 | -14
COc1ccccc1NC(=S)NC(=O)c1c(-c2ccccc2Cl)noc1C | 1 | 0 | 70* | -3 | 1
CCNc1nc(NCC)nc(SCCOC(=O)COc2ccc(Cl)cc2Cl)n1 | 1 | -7 | 77* | -4 | -2
Clc1ccc(C(c2nnnn2CCc2ccccc2)N2CCSCC2)cc1 (stereo not given) | 1.1 | -9 | 38 | -6 | -5
CC(NC(=O)C12CC3CC(CC(C3)C1)C2)C(=O)N/N=C/C1=C(N2CCOCC2)C(=C\c2ccccc2)/CC1 (stereo not given) | 1 | -9 | 24 | 0 | -23
O=C(NCC1COc2ccccc2O1)C1CCN(S(=O)(=O)c2cccc3nsnc23)CC1 (stereo not given) | 1 | -3 | -13 | 0 | 6
COc1ccc(N2C(=O)C(CN3CCN(C)CC3)C2c2ccccc2)cc1 (stereo not given) | 1 | -6 | 5 | -4 | -5
SMILES | TNAP act hi DEA | TNAP inh noacc | WT yeast gro inh | TNAP inh hiacc | Arbovirus inh
C/C(=N\NC(=O)c1ccccc1O)c1ccc(Br)s1 | 1 | -12 | 66* | -5 | -7
CCn1cc(/C=N/NS(=O)(=O)c2ccc(OC)cc2)c(C)n1 | 1 | -11 | -48 | 0 | -4
O=C(Cc1c(Cl)cccc1Cl)NCCc1ccc(Cl)cc1 | 1 | -10 | -19 | 4 | -8
O=S(=O)(/N=C(/c1ccc(F)cc1)N1CCCCC1)c1ccc(Cl)cc1 | 1 | -4 | -3 | -2 | -10
CCc1c(C)sc(NC(=S)N2CC(C)OC(C)C2)c1C(=O)OC (stereo not given) | 1 | -5 | 64* | -3 | 24
CCOC(=O)c1ccc(NC(=O)c2ccc(C)c(S(=O)(=O)N3CCOCC3)c2)cc1 | 1.1 | -14 | -10 | -8 | 33*
Cc1ccc(C(=O)OCC(=O)c2c[nH]c3ccccc23)cc1 | 1 | -4 | 4 | -4 | 7
O=C(Nc1ccc(OCC(F)(F)C(F)F)c(C(F)(F)F)c1)c1ccccc1O | 0.9 | -10 | 75* | 5 | -33
O=c1c2ccccc2nc(SCc2ccncc2)n1CC1CCCO1 (stereo not given) | 1 | -14 | -12 | -3 | -8
Clc1ccc(/C=C/c2nc3ccccc3[nH]2)cc1 | 1 | -3 | 17 | -2 | -25
